Reference: ChEMBL document CHEMBL1158154, “Design and synthesis of novel 2-pyridone peptidomimetic falcipain 2/3 inhibitors” (Bioorg Med Chem Lett, 2008)

Columns and labels:
Plasmodium falciparum [1] = assay: Antimalarial activity against chloroquine-sensitive Plasmodium falciparum 3D7 in human erythrocytes by [3H]hypoxanthine uptake; format: functional, organism-based
In short: (§1)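 P. falciparum kept in continuous culture in human erythrocytes; compounds tested in triplicate on parasite-infected red cells. Growth read as parasite [3H]-hypoxanthine incorporation, and IC50 derived from it. TM6 is a chloroquine-resistant strain and 3D7 a chloroquine-sensitive strain.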

Plasmodium falciparum [2] = assay: Antimalarial activity against chloroquine-resistant Plasmodium falciparum TM6 in human erythrocytes by [3H]hypoxanthine uptake; format: functional, organism-based; in short: as §1
[3] = molecular target: T1, Cysteine protease falcipain-3 (Plasmodium falciparum, UniProt Q9NBA7); assay: Inhibition of Plasmodium falciparum recombinant falcipain-3
T1 sequence (Q9NBA7 whole entry): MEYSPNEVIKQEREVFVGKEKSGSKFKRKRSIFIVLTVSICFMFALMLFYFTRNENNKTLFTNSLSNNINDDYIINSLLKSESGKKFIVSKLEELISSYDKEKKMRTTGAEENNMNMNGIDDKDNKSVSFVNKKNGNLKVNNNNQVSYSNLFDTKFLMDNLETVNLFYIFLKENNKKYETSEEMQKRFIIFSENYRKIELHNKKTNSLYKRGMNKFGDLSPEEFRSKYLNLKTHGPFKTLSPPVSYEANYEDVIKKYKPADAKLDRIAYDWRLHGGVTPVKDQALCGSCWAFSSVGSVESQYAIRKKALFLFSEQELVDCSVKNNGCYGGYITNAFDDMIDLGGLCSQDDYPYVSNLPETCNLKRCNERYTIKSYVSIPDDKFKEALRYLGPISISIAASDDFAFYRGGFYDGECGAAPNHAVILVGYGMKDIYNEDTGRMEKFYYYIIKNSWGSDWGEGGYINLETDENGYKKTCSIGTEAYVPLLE

Plasmodium falciparum [4] = assay: Antimalarial activity against Plasmodium falciparum Itg2 in human erythrocytes by [3H]hypoxanthine uptake; format: functional, organism-based
Falcipain 2 = molecular target: T2, Falcipain 2 (Plasmodium falciparum, UniProt Q9N6S8); assay: Inhibition of Plasmodium falciparum recombinant falcipain-2
T2 sequence (Q9N6S8 whole entry): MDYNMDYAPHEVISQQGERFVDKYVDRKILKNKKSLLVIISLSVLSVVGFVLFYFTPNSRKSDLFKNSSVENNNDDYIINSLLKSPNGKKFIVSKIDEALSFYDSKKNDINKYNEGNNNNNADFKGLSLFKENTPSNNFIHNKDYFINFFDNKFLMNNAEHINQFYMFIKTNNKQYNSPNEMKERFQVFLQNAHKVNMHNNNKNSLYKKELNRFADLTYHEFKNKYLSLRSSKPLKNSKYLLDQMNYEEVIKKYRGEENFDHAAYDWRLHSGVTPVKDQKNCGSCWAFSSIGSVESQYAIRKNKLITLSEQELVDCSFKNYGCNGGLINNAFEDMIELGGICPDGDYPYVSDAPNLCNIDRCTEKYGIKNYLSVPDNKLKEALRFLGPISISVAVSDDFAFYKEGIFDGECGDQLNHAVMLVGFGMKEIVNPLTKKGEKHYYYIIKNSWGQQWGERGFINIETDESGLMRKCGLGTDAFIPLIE

IC50 (Plasmodium falciparum [4]) | Compound | IC50 (Plasmodium falciparum [1]) | IC50 (Plasmodium falciparum [2]) | IC50 [3] | IC50 (Falcipain 2)
 | O=C[C@H](Cc1ccccc1)n1cccc(NC(=O)OCc2ccccc2)c1=O | 37.3 µM | 36 µM |  | 
3 nM | CC(C)C[C@H](NC(=O)N1CCOCC1)C(=O)N[C@H](/C=C/S(=O)(=O)c1ccccc1)CCc1ccccc1 |  |  | 0.021 µM | 
 | O=C(Nc1cccn([C@H](/C=C/S(=O)(=O)c2ccccc2)CCc2ccccc2)c1=O)OCc1ccccc1 | 5.7 µM | 9 µM |  | 
 | O=C[C@H](CCc1ccccc1)n1cccc(NC(=O)OCc2ccccc2)c1=O | 31 µM | 22.7 µM | > 25 µM | 10.9 µM
 | COC(=O)/C=C/[C@H](CCc1ccccc1)n1cccc(NC(=O)OCc2ccccc2)c1=O | 27.9 µM | 35.3 µM | > 25 µM | 19 µM
 | O=C(Nc1cccn([C@H](/C=C/S(=O)(=O)c2ccccc2)Cc2ccccc2)c1=O)OCc1ccccc1 | 35.7 µM | 36 µM |  | 
